Test results published in ChEMBL document CHEMBL1139054, “Indanylacetic acid derivatives carrying aryl-pyridyl and aryl-pyrimidinyl tail groups--new classes of PPAR gamma/delta and PPAR alpha/gamma/delta agonists” (Bioorg Med Chem Lett, 2007).
Active and inactive are the calls of the source. No cut-off for these calls is given here.

Key:
[1] = target: T1, Peroxisome proliferator-activated receptor gamma (Mus musculus, UniProt P37238); experiment: Agonist activity at PPARgamma in mouse 3T3-L1 cells by IRBA; assay type: functional, cell-based
T1 sequence (P37238 whole entry): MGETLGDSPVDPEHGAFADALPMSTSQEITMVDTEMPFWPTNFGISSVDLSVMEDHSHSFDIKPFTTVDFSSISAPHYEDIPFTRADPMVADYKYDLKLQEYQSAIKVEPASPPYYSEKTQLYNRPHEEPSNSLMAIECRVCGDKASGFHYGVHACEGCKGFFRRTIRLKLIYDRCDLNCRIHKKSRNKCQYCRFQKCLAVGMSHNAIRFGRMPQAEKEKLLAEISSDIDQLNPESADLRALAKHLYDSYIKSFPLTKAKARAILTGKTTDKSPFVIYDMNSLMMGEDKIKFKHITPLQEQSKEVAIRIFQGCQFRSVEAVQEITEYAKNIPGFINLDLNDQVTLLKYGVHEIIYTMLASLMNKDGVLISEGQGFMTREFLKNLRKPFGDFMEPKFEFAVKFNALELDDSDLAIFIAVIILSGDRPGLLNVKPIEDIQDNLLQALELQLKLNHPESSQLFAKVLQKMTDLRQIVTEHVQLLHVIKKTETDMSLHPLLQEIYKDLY

[2] = target: T2, Peroxisome proliferator-activated receptor delta (Homo sapiens, UniProt Q03181); experiment: Agonist activity at human PPARdelta by FRET assay; assay type: functional
T2 sequence (Q03181 whole entry): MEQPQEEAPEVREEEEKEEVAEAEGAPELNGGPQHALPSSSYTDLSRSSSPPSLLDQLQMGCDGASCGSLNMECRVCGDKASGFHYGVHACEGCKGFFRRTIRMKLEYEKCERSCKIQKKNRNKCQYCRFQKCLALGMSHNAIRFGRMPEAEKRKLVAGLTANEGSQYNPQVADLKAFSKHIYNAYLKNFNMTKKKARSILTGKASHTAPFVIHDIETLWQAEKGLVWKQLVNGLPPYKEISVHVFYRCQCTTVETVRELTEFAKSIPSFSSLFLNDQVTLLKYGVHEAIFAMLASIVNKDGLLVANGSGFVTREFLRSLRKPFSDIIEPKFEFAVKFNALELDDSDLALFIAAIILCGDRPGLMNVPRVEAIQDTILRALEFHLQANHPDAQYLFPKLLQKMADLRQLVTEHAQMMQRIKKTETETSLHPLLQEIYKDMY

[3] = target: T3, Peroxisome proliferator-activated receptor alpha (Homo sapiens, UniProt Q07869); experiment: Agonist activity at human PPARalpha by FRET assay; assay type: functional
T3 sequence (Q07869 whole entry): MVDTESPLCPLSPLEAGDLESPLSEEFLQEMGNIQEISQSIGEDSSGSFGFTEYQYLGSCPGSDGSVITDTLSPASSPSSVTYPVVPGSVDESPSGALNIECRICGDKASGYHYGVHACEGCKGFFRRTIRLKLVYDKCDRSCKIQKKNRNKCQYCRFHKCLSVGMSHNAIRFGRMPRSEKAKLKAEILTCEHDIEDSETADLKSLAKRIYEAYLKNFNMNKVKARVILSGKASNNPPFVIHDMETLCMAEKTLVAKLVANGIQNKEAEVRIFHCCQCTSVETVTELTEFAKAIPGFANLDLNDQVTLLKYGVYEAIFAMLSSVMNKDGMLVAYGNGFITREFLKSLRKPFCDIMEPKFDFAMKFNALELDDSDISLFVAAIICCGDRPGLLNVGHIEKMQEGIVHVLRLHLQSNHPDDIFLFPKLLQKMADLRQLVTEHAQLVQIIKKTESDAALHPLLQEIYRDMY
Procedure, shortened: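 Human PPARα ligand-binding domain (GST-tagged) incubated with compound, europium-labeled anti-GST antibody, biotinylated coactivator-binding peptide and streptavidin-APC. FRET read at excitation 340 nm, emission 615 and […]. Means of at least two experiments.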

[4] = target: T2, Peroxisome proliferator-activated receptor delta; experiment: Activity at human PPARdelta expressed in CV1 cells by GAL4 transactivation assay; assay type: cell-based, CV-1
Procedure, shortened: (§1)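 GAL4 transactivation in CV-1 cells (2.8 × 10⁴ per well, grown overnight in 10% FBS medium). Cells transiently transfected (Lipofectamine/Plus) with Gal4/PPAR-LBD fusion, UAS/firefly luciferase and Renilla luciferase plasmids. After overnight culture in charcoal/dextran-treated 10% FBS medium, compound added for 24 h. Dual luciferase read-out; EC50 from dose–response curve; means of at least two experiments.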

[5] = target: T4, Peroxisome proliferator-activated receptor delta (Mus musculus, UniProt P35396); experiment: Activity at mouse PPARdelta expressed in CV1 cells by GAL4 transactivation assay; assay type: cell-based, CV-1; procedure, shortened: as §1
T4 sequence (P35396 whole entry): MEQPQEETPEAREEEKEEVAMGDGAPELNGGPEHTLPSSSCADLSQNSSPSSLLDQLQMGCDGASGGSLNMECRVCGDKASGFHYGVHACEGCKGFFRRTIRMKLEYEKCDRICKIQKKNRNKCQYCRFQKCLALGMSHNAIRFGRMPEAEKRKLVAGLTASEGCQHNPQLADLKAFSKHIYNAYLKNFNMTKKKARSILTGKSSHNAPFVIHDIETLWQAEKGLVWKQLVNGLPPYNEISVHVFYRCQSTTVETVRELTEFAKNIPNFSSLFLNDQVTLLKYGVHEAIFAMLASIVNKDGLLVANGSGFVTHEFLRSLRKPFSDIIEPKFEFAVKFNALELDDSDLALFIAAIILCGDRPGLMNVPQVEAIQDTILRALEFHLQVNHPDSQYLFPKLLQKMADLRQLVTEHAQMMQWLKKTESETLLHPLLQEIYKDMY

[6] = target: T3, Peroxisome proliferator-activated receptor alpha; experiment: Activity at human PPARalpha expressed in CV1 cells by GAL4 transactivation assay; assay type: cell-based, CV-1; procedure, shortened: as §1
[7] = tested on: Mus musculus; experiment: Reduction of plasma glucose level in orally dosed db/db mouse after 7 days; assay type: functional; settings: po, 168 h
Procedure, shortened: (§2)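 Female db/db mice grouped by equal mean plasma glucose, then given compound orally once daily for 7 days in 0.5% methylcellulose in water; fed ad libitum. Plasma glucose measured about 24 h after the last dose. Percent change from drug = ((Tf/Ti)/(Vf/Vi) − 1) × 100, correcting for vehicle-group change.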

[8] = tested on: Mus musculus; experiment: Reduction of plasma glucose level in db/db mouse at 10 mg/kg, po after 7 days; assay type: functional, organism-based; set-up: dose 10 mg/kg; procedure, shortened: as §2
[9] = tested on: Rattus norvegicus; experiment: Reduction of glucose level in Zucker fa/fa rat at 10 mg/kg after 10 days; assay type: functional, organism-based; set-up: dose 10 mg/kg
[10] = Half life in rat at 3 mg/kg, po; assay type: ADME, organism-based; set-up: dose 3 mg/kg, route oral; settings: in vivo
[11] = tested on: Rattus norvegicus; experiment: AUC in rat at 3 mg/kg, po; assay type: ADME, organism-based, Plasma; set-up: dose 3 mg/kg, route oral; settings: in vivo
[12] = Cmax in rat at 3 mg/kg, po and 3 mg/kg, iv; assay type: ADME, organism-based; settings: in vivo
[13] = Bioavailability in rat at 3 mg/kg, po; assay type: ADME, organism-based; settings: in vivo
[14] = tested on: Mus musculus; experiment: Reduction of triglycerides level in hApoA1 mouse at 30 mg/kg, po after 10 days; set-up: scale not given: the % may be the effect or the level left
[15] = tested on: Mus musculus; experiment: Increase in HDL-cholesterol level in hApoA1 mouse at 30 mg/kg, po after 10 days
[16] = target: T5, Peroxisome proliferator-activated receptor alpha (Mus musculus, UniProt P23204); experiment: Activity at mouse PPARalpha expressed in CV1 cells by GAL4 transactivation assay; assay type: cell-based, CV-1; procedure, shortened: as §1
T5 sequence (P23204 whole entry): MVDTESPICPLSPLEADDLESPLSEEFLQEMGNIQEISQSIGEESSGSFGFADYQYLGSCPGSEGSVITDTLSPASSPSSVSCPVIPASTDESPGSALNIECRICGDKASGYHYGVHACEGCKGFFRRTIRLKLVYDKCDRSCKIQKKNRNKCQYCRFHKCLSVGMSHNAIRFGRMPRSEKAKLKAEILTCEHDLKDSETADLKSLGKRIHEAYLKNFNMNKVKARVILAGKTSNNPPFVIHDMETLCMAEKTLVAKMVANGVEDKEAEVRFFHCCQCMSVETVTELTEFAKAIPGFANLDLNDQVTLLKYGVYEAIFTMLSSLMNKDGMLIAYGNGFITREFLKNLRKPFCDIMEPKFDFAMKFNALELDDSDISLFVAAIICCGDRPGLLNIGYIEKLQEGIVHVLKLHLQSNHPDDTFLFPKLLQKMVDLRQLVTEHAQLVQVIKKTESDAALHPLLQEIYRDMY

Row | SMILES | EC50 [1] | EC50 [2] | EC50 [3] | further results
1 | Cc1cccc(-c2ncc(C)c(N(C)CCCOc3ccc4c(c3)CC[C@H]4CC(=O)O)n2)c1 | 0.67 µM | 0.041 µM | 4.39 µM | 
2 | Cc1cnc(-c2cccc(Cl)c2)nc1N(C)CCCOc1ccc2c(c1)CC[C@H]2CC(=O)O | 0.582 µM | 0.023 µM | 2.37 µM | 
3 | Cc1ccc(-c2ncc(C)c(N(C)CCCOc3ccc4c(c3)CC[C@H]4CC(=O)O)n2)cc1 | 0.78 µM | 0.009 µM | 1.15 µM | 
4 | CCOc1cccc(-c2ncc(C)c(N(C)CCCOc3ccc4c(c3)CC[C@H]4CC(=O)O)n2)c1 | 6.93 µM | 0.007 µM | 3.54 µM | 
5 | CCc1ccc(-c2ncc(CC)c(N(C)CCCOc3ccc4c(c3)CC[C@H]4CC(=O)O)n2)cc1 | 0.95 µM | 0.002 µM | 0.12 µM | 
6 | CCOc1csc(-c2ccc(OCCCOc3ccc4c(c3)CC[C@H]4CC(=O)O)nc2)n1 | 0.411 µM | 0.003 µM | 0.807 µM | 
7 | CC(=O)c1sc(-c2ccc(OCCCOc3ccc4c(c3)CC[C@H]4CC(=O)O)nc2)nc1C | 0.035 µM | 0.009 µM | 1.39 µM | IC50 [4]: 0.056 µM; IC50 [5]: 1.39 µM; IC50 [6]: > 6 µM; ED50 [7]: 6.7 mg/kg; Activity [8]: Active; Activity [9]: Active; half-life [10]: 5 h; AUC [11]: 26 µM·h; Cmax [12]: 2.8 µM; bioavailability [13]: 48%; Activity [14]: -32%; Activity [15]: 22%
8 | COc1ccc(-c2ncc(C)c(N(C)CCCOc3ccc4c(c3)CC[C@H]4CC(=O)O)n2)cc1 | 7.01 µM | 0.012 µM | 1.39 µM | 
9 | CCc1ccc(-c2nccc(N(C)CCCOc3ccc4c(c3)CC[C@H]4CC(=O)O)n2)cc1 | 0.8 µM | 0.025 µM | 0.565 µM | 
10 | Cc1cnc(-c2ccc(Cl)cc2)nc1N(C)CCCOc1ccc2c(c1)CC[C@H]2CC(=O)O | 2.8 µM | 0.007 µM | 1.13 µM | 
11 | Cc1cnc(-c2ccc(C(C)C)cc2)nc1N(C)CCCOc1ccc2c(c1)CC[C@H]2CC(=O)O | 0.029 µM | 0.034 µM | 0.99 µM | IC50 [4]: 0.049 µM; IC50 [5]: 0.61 µM; IC50 [6]: 0.237 µM; IC50 [16]: 2.53 µM
12 | Cc1cnc(-c2ccc(F)cc2)nc1N(C)CCCOc1ccc2c(c1)CC[C@H]2CC(=O)O | 0.86 µM | 0.007 µM | 2.12 µM | 
13 | CCc1ccc(-c2nc(C)cc(N(C)CCCOc3ccc4c(c3)CC[C@H]4CC(=O)O)n2)cc1 | 0.6 µM | 0.011 µM | 0.92 µM | 
14 | Cc1cnc(-c2ccccc2)nc1N(C)CCCOc1ccc2c(c1)CC[C@H]2CC(=O)O | 0.678 µM | 0.024 µM | 6.61 µM | 

Continued by falling EC50 [1], values first:

Row | EC50 [1] | EC50 [2] | EC50 [3] | SMILES | further results
15 | 0.511 µM | 0.005 µM | 6.78 µM | Cc1nc(-c2ccc(OCCCOc3ccc4c(c3)CC[C@H]4CC(=O)O)nc2)sc1C | 
16 | 0.36 µM | 0.016 µM | 0.425 µM | CCc1ccc(-c2ncc(F)c(N(C)CCCOc3ccc4c(c3)CC[C@H]4CC(=O)O)n2)cc1 | 
17 | 0.264 µM | 0.003 µM | 0.421 µM | CCc1csc(-c2ccc(OCCCOc3ccc4c(c3)CC[C@H]4CC(=O)O)nc2)n1 | 
18 | 0.237 µM | 0.083 µM | 6.55 µM | CC(=O)c1ccc(-c2ncc(C)c(N(C)CCCOc3ccc4c(c3)CC[C@H]4CC(=O)O)n2)cc1 | 
19 | 0.161 µM | 0.058 µM | 3.09 µM | CCOc1ccc(-c2ncc(C)c(N(C)CCCOc3ccc4c(c3)CC[C@H]4CC(=O)O)n2)cc1 | 
20 | 0.156 µM | 0.028 µM | 0.641 µM | Cc1cnc(-c2ccc(C(C)(C)C)cc2)nc1N(C)CCCOc1ccc2c(c1)CC[C@H]2CC(=O)O | 
21 | 0.145 µM | 0.01 µM | 0.2 µM | CCc1ccc(-c2ncc(C)c(N(C)CCCOc3ccc4c(c3)CC[C@H]4CC(=O)O)n2)cc1 | IC50 [4]: 0.03 µM; IC50 [5]: 0.37 µM; IC50 [6]: 0.175 µM; IC50 [16]: 0.67 µM
